Experimental data taken from ChEMBL document CHEMBL4033608, “Benzophenone and Fimetarone Derivatives from the Coprophilous Fungus Delitschia confertaspora” (J Nat Prod, 2017).
Active and inactive are the calls of the source.

Legend:
Escherichia coli = experiment: Antimicrobial activity against Escherichia coli at 100 ug/disc by standard disc dassay; type: functional
Bacillus subtilis = experiment: Antimicrobial activity against Bacillus subtilis at 100 ug/disc by standard disc dassay; type: functional
Staphylococcus aureus = experiment: Antimicrobial activity against Staphylococcus aureus at 100 ug/disc by standard disc dassay; type: functional
Candida albicans = experiment: Antimicrobial activity against Candida albicans at 100 ug/disc by standard disc dassay; type: functional
Cryptococcus neoformans = experiment: Antimicrobial activity against Cryptococcus neoformans at 100 ug/disc by standard disc dassay; type: functional
MDA-MB-231 = experiment: Cytotoxicity against human MDA-MB-231 cells assessed as reduction in cell viability up to 10 uM by Cell-Titer Glo assay; type: functional, cell-based
Summary of the method: (§1)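 Viability read by CellTiter-Glo: reagent added 1:1 to the well medium, plates kept in foil and shaken 2 min at room temperature, paused 2 min, then shaken 2 min more, and luminescence measured. Compounds were tested at concentrations up to 10 μM. Sphaeropsidin A served as positive control and a DMSO blank as negative control.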

GLI56 = experiment: Cytotoxicity against human GLI56 cells assessed as reduction in cell viability up to 10 uM by Cell-Titer Glo assay; type: functional, cell-based; summary of the method: as §1
D453 (Homo sapiens) = experiment: Cytotoxicity against human D453 cells assessed as reduction in cell viability up to 10 uM by Cell-Titer Glo assay

Measured: Activity

COC(=O)c1cc(OC)cc(O)c1C1=C2CC3(COc4cc(OC)cc(C(=O)OC)c4C3=O)C(=O)C(C(C)=O)=C2C=C(C)O1 (centres undefined)
inactive: all assays above

COC(=O)c1cc(OC)cc(O)c1C(=O)c1cc(C(C)=O)c2oc3cc(OC)cc(C(=O)OC)c3c(=O)c2c1
inactive: all assays above

COC(=O)c1cc(OC)cc(O)c1C(=O)c1cc(C(C)=O)c(O)c(C(=O)c2c(O)cc(OC)cc2C(=O)OC)c1
inactive: all assays above
